TAG inh: inhibitors of triacylglycerol accumulation | H9c2 cells, Nile Red lipid (TAG) fluorescence; cells loaded with 200 µM oleic acid | inhibition, % at 12.5 µM | 0.66% of 230,000 active | AID 651582;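 active = pattern-corrected inhibition of lipid staining of at least 50% with the nuclear-stain viability signal not falling by more than 50%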;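 note: 0% = DMSO wells and 100% = triacsin C control wells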
Tb MetRS inh: blocks T. brucei methionyl-tRNA synthetase activity. purified T. brucei MetRS, ATP depletion, Kinase-Glo luminescence. inhibition, % at 11.9 µM. 0.4% of 360,000 active. AID 624268;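 active = inhibition above a per-plate cutoff of the control wells' mean inhibition plus 3 SD, cut at about 5.5% in these data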;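 note: 0% = DMSO wells median and 100% = median of wells with control inhibitor compound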
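Material: parasite MetRS enzyme / Replication: singlicate, one well per compound / Signal: luminescence of leftover ATP / Schedule: 2 h aminoacylation at 25 °C after 15 min preincubation / Medium: HEPES-MgCl2-KCl buffer plus DTT, spermine, BSA, pyrophosphatase / Doses: 11.9 µM single point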
SMARCA2 act: activators of SMARCA2 function. MG213 cells, MMTV-luciferase reporter, dexamethasone, overnight. activation, % at 9.1 µM. 1% of 370,000 active; in the data active = activation above about 7.8%;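 note: 0% = vehicle wells and 100% = reference activator wells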
AHR act: human AHR activation; AHR-responsive luciferase reporter cells, luminescence; P35869; AID 2796; 2.5% of 320,000 active; activation, % at 5 µM; in the data active = activation above about 47%;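 note: 0% = vehicle wells and 100% = reference agonist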
Target sequence (P35869 whole entry, looked up): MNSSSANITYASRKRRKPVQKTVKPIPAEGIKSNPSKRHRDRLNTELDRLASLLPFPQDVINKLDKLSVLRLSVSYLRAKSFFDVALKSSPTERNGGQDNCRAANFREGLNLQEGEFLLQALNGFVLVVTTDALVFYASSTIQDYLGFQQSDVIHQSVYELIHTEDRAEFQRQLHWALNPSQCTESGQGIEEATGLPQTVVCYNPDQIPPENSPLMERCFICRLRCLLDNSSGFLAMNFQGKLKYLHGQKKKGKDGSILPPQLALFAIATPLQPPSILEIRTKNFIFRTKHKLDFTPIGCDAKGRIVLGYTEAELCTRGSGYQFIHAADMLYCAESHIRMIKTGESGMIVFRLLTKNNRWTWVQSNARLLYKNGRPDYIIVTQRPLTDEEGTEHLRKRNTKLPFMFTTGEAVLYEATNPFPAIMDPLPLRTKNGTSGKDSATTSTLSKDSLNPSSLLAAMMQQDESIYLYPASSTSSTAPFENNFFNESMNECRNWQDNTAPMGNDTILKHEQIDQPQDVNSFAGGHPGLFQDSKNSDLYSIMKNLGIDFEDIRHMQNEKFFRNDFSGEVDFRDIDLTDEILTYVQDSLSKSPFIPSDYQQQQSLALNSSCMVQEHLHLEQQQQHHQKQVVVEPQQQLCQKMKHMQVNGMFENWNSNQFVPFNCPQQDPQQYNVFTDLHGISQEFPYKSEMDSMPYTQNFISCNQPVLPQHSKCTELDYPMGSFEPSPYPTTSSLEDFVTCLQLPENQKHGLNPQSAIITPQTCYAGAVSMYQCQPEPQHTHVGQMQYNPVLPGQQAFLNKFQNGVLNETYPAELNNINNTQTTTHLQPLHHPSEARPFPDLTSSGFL
Efflux pump mplx: inhibitors of Candida antifungal efflux pumps expressed in yeast; S. cerevisiae Candida pump triplex, Nile Red efflux; inhibition, % at 10 µM; 0.44% of 330,000 active; AID 485275;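 active = plate passing quality check with inhibition over a set limit, or well fluorescence over plate mean plus 4 SD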;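 note: Nile Red retained in pooled yeast measured as flow cytometry median fluorescence; 0% = buffer negative control and 100% = Enniatin B positive control; higher means more Nile Red kept so more efflux inhibition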
Numbers without * were called inactive; . = no result shown. Only some compounds are listed: those with a hit (about 4.1% of all), similar ones and a draw of the others.

SMILES	TAG inh	Tb MetRS inh	SMARCA2 act	AHR act	Efflux pump mplx
Nc1[nH]c(C(=O)c2ccccc2)c(-c2ccc3c(c2)OCO3)c1C(=O)NCCc1c[nH]c2ccccc12	.	.	-1	.	.
O=C(Nc1nc2ccccc2[nH]1)c1ccc([N+](=O)[O-])cc1	-10	0	2	-3	0
O=S1(=O)c2ccc(Br)cc2OC[C@H](Cc2ccccc2)N1Cc1cn(CCC2OCCCO2)nn1	.	.	-4	.	.
Cc1nc(Nc2ccc(Cl)cc2)c(C#N)c(=O)[nH]1	9	0	1	71*	0
CCn1nc(NS(=O)(=O)c2ccccc2)c2cc3ccccc3nc21	.	1	-1	7	0
O=C(O)C(=O)/C(=C\c1ccc(Cl)cc1)c1ccc2ccccc2n1	-3	-1	3	65*	0
CC(C)n1cc(NC(=O)c2cc(-c3ccccc3)on2)cn1	50*	0	2	0	0
COCCCN1C(=O)c2ccc(C(=O)Nc3ccccc3OC)cc2C1=O	5	0	3	67*	0
O=C(Nc1ccccc1Cl)Oc1ccc(Cl)cc1Cl	.	0	1	50*	0
O=C(Cc1ccccc1F)Nc1nnc(-c2cccnc2)s1	.	.	-1	.	.
Cc1csc(NC(=O)c2cc(-c3ccncc3)nc3ccccc23)n1	7	0	-3	28	0
COc1ccc(C)cc1NC(=O)C(OC(=O)CNC(=O)c1cc(C)cc(C)c1)c1ccccc1 (centres undefined)	1	-1	3	67*	0
O=C(Nc1ccc2c(c1)OCO2)c1cnccn1	8	0	5	66*	0
O=c1c2[nH]c3ccccc3c2nc2n1CCCS2	.	-1	2	66*	0
CN(C)C(=S)Nc1ccc2c(c1)OCO2	14	0	1	3	0
CCn1cc(Br)c(C(=O)Nc2ccc(Cl)c(Cl)c2)n1	-4	0	-4	77*	0
O=C(COC(=O)/C=C/c1cccc([N+](=O)[O-])c1)Nc1ccc(Cl)cn1	7	0	-1	6	0
Cc1ccc2ncnc(Nc3ccc(C)c(C)c3)c2c1	.	0	0	50*	0
O=C(Nc1ccccc1)c1nc[nH]c1C(=O)NCCCNC(=O)c1[nH]cnc1C(=O)Nc1ccccc1	42	0	-1	40	0
O=C1CN(C(=O)c2ccc(Br)o2)C(c2ccccc2)c2cc(Cl)ccc2N1 (centres undefined)	-22	0	-2	66*	0
CCNC(=S)Nc1cccc([N+](=O)[O-])c1	.	.	.	3	0
O=C(N/N=C/c1cc(Br)ccc1O)Nc1ccccc1	.	0	0	51*	0
COc1ccc(OCC(=O)Nc2cccc(-c3nc4ccccc4o3)c2)cc1	.	0	0	12	0
COC(=O)[C@]12C[C@H](CC(=O)NCc3ccccc3)C(=O)N(Cc3ccco3)C1=C[C@H](C(C)(C)C)O[C@@H]2C	.	.	0	.	.
CCCn1cc(CCC(=O)Nc2ccc(Oc3cccnc3)cc2)c2ccccc21	.	.	-3	.	.
SMILES	TAG inh	Tb MetRS inh	SMARCA2 act	AHR act	Efflux pump mplx
COc1ccc(OC)c2c1sc(=NC(=O)c1ccco1)n2C	13	0	-1	51*	0
COc1ccc(/C=N/Nc2ncnc3sc(C)c(C)c23)cc1	.	0	6	62*	0
Nc1c(C(=O)c2cccs2)oc2ccccc12	.	0	3	49*	0
COc1cc(OC)cc(-c2nc3cc(C)ccc3o2)c1	.	0	8	58*	0
CNC(=S)NNC(=O)c1cccc(C(F)(F)F)c1	.	-1	2	5	0
N#Cc1ccc(S(=O)(=O)NCC2CCN(C(=O)C(=O)c3cc4ccccc4o3)CC2)cc1	.	.	4	.	.
Nc1nc2c(s1)CCc1ccccc1-2	.	0	1	13	0
C[C@H](O)[C@@H]1CN2CCc3c([nH]c4cccc(-c5ccccc5)c34)[C@@H]2C[C@@H]1N(C)CC1CCCCC1	.	.	1	.	.
O=C(Nc1ccccc1C(=O)NCCc1ccccc1)c1cnccn1	.	1	1	61*	0
Cc1ccc(C=NNC(=O)CSc2nc3sc4c(c3c(=O)n2-c2ccccc2)CCCC4)s1	.	.	-2	.	.
O=C(CSc1nnc(-c2cccnc2)n1C1CCCCC1)NC1CCCCCC1	.	.	2	.	.
C#CCNC(=O)C[C@H]1C[C@@]2(C(=O)OC)C(=C[C@H](C3CCCC3)O[C@@H]2C)N(Cc2cccc3ccccc23)C1=O	.	.	-1	.	.
C[C@H](O)[C@@H]1CN2CCc3c([nH]c4c(-c5ccc6c(c5)OCO6)cccc34)[C@@H]2C[C@@H]1N(C)C(=O)NC1CCCCC1	.	.	-1	.	.
N#CCSc1n[nH]c2nc3c(c(=O)n12)C1(CCCC1)Cc1ccccc1-3	.	1	-1	52*	0
COc1ccc(C)cc1NC(=O)C(=O)NCc1ccncc1	.	0	-2	50*	0
Cc1cc(/C(N)=N/OC(=O)c2ccc(Cl)cc2)no1	13	0	4	-5	0
CCOC(=O)[C@]12CCCC3=C1N(CCC3)C(=O)[C@@H](CC(=O)N1CCN(C(=O)c3ccco3)CC1)C2	.	.	-3	.	.
COc1ccc2sc(-c3ccccc3OC)c(C#Cc3cncn3C)c2c1	-3	0	-3	48*	0
c1ccc(Nc2cc(Nc3ccccc3)[nH]n2)cc1	.	0	-2	70*	0
CC(=O)Nc1cccc(Nc2nc(-c3ccccc3)nc3ccccc23)c1	11	0	1	62*	0
Cc1cc(CC(C)C)n(-c2nc3ccccc3c(=O)n2OCC(=O)N(C)C)n1	-21	-1	-1	15	0
COC(=O)[C@]12C[C@H](CC(=O)NCC3CCCCC3)C(=O)N(Cc3ccccc3)C1=C[C@H](C(C)C)O[C@@H]2C1CC1	.	.	-4	.	.
CC1=C(CC(=O)c2ccccc2)C(=O)c2ccccc2C1=O	.	0	-6	48*	0
COc1ccc(CNC(=S)N/N=C(\C)c2ccc(OC)cc2)cc1	-11	-1	0	9	0
COc1ccc2c(C)cc(N3CCN(c4ccc(F)cc4)CC3)nc2c1	.	-1	0	69*	0
SMILES	TAG inh	Tb MetRS inh	SMARCA2 act	AHR act	Efflux pump mplx
Cn1ncc(Br)c1C(=O)Nc1cccc(C(F)(F)F)c1	-1	-1	-3	71*	0
O=C(c1ccc(F)cc1)c1cc2ccc(O)cc2oc1=O	.	-2	2	0	0
COC(=O)[C@H]1[C@H]2C[C@@H]3c4[nH]c5cc(OC)ccc5c4CCN3C[C@H]2C[C@@H](OC(=O)c2cc(OC)c(OC)c(OC)c2)[C@@H]1OC	46	0	-4	15	0
CCOC(=O)c1cccc(Nc2nc(-c3cccnc3)nc3ccccc23)c1	53*	0	-3	31	0
COc1ccccc1C(=O)N/N=C/c1ccc2c(c1)OCO2	.	-1	4	50*	0
O=[N+]([O-])c1ccc(O)c(/C=N/n2c(CO)nc3ccccc32)c1	-2	0	0	6	0
O=C(NC(=S)Nc1ccccc1N1CCCC1)c1cccs1	-37	0	2	51*	0
COc1cccc(/C=N/NC(=O)CCn2c3ccccc3c3ccccc32)c1	.	-1	0	73*	0
O=C(NCc1nnc2c(C(F)(F)F)cc(Cl)cn12)c1ccc2c(c1)OCO2	.	0	-2	52*	0

Screens (PubChem)
